Results reported in ChEMBL document CHEMBL4043192, “The discovery of IDX21437: Design, synthesis and antiviral evaluation of 2'-α-chloro-2'-β-C-methyl branched uridine pronucleotides as potent liver-targeted HCV polymerase inhibitors” (Bioorg Med Chem Lett, 2017).

Assays:
[1] = test system: Hepatitis C virus subtype 1b; test: Selectivity ratio of IC50 for HCV genotype 1b NS5B RNA dependent RNA polymerase S282T mutant to IC50 for wild-type HCV genotype 1b NS5B RNA dependent RNA polymerase
[2] = Inhibition of human RNA polymerase 2
In short: (§1)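 Biochemical enzyme inhibition assays across a panel of polymerases. IC50 was derived from percent inhibition versus concentration data.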

[3] = target: T1, DNA polymerase alpha catalytic subunit (Homo sapiens, UniProt P09884); test: Inhibition of human DNA polymerase alpha; in short: as §1
T1 sequence (P09884 whole entry): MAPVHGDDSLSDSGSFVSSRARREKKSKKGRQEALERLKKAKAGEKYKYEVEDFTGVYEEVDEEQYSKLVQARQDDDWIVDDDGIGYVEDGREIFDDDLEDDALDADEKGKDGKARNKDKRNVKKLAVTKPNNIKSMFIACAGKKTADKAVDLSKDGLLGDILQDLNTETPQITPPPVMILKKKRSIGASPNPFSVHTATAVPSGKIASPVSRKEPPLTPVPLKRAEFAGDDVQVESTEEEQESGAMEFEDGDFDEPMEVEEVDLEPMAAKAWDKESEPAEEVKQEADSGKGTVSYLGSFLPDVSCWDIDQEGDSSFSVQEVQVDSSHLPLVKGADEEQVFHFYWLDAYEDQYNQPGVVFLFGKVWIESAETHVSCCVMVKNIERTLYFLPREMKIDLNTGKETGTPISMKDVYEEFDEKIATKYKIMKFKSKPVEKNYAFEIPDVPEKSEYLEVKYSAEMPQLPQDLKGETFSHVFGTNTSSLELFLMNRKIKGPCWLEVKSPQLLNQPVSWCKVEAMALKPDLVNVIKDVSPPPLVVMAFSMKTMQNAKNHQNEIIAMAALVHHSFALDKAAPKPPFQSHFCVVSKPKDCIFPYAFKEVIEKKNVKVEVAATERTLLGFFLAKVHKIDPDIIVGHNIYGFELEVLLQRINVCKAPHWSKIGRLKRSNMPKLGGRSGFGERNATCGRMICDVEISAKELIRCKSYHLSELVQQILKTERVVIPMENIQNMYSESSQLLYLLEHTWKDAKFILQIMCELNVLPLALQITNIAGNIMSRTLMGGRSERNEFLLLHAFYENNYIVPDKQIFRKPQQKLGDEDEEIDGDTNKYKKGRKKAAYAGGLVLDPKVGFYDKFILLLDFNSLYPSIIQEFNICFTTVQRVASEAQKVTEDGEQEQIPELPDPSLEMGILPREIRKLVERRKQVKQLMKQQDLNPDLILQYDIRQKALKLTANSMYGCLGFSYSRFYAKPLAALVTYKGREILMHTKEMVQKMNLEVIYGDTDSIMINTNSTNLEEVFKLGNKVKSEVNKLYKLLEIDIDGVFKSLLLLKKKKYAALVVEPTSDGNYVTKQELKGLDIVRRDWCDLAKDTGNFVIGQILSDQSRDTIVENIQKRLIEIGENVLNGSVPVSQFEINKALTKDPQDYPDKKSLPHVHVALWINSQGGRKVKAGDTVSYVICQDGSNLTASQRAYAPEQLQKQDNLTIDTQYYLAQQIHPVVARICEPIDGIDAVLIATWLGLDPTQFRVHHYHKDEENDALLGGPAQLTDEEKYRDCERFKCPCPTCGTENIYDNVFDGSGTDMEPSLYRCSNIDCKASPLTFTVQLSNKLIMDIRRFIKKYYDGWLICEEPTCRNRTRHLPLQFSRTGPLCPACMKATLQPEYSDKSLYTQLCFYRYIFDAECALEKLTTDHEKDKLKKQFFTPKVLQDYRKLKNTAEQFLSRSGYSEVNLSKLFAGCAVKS

[4] = target: DNA-directed RNA polymerase, mitochondrial (Homo sapiens, UniProt O00411); test: Inhibition of human mitochondrial RNA polymerase; in short: as §1
Chain of DNA-directed RNA polymerase, mitochondrial (O00411 whole entry): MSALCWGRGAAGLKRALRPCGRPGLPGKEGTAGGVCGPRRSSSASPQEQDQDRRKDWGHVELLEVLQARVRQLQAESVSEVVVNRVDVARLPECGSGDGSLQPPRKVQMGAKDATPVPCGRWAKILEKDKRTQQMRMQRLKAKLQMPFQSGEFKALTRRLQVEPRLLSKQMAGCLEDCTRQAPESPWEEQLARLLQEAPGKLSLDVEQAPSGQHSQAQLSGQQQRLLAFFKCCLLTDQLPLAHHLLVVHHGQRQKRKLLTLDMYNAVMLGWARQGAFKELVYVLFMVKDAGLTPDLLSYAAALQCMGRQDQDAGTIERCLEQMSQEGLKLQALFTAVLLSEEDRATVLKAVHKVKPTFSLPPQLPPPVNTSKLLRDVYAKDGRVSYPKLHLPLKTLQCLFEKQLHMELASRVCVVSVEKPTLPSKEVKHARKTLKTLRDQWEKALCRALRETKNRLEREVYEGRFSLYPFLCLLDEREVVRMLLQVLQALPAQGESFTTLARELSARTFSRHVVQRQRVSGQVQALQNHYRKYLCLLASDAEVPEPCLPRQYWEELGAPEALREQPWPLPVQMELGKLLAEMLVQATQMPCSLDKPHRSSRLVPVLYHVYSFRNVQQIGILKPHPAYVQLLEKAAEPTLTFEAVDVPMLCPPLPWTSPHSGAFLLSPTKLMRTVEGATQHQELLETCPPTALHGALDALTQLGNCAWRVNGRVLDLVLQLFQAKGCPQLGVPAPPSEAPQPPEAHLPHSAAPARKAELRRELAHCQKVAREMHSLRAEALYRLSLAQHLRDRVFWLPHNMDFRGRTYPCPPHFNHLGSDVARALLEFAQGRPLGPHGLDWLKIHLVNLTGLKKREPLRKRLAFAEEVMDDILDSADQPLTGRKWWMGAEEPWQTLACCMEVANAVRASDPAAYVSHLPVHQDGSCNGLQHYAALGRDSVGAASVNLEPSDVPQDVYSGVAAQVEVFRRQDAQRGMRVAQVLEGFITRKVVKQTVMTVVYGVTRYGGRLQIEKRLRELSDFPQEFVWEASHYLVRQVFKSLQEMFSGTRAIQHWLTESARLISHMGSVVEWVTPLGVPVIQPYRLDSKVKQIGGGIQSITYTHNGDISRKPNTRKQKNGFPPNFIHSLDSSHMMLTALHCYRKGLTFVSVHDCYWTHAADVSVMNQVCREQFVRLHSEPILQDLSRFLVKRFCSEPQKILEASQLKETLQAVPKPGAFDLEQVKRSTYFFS

[5] = target: RNA-directed RNA polymerase (Hepacivirus hominis, UniProt O39930, S282T); test: Inhibition of HCV genotype 1b NS5B RNA dependent RNA polymerase S282T mutant; set-up: species or system Hepatitis C virus subtype 1b
Chain of RNA-directed RNA polymerase (O39930 entry or part of it S282T): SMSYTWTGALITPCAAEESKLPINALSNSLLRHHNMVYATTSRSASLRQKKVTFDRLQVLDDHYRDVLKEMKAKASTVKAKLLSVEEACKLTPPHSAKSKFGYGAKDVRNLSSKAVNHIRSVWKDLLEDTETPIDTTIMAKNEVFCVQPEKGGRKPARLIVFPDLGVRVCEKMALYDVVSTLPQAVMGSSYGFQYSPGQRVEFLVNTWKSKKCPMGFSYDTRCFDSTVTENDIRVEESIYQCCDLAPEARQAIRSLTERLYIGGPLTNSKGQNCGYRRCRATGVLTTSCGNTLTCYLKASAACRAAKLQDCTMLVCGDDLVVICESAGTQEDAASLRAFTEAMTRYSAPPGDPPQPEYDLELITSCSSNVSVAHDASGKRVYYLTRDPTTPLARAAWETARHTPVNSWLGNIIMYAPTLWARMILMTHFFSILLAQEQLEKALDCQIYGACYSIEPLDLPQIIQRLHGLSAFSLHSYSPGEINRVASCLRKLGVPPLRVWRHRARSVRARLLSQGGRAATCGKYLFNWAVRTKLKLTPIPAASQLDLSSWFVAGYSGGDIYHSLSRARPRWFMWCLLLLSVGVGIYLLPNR

[6] = Inhibition of HCV genotype 5a NS5B RNA dependent RNA polymerase assessed as reduction in [33P]-labeled nucleotide incorporation in to RNA template after 2 hrs by liquid scintillation counting method; set-up: species or system Hepatitis C virus subtype 5a; in short: as §1
[7] = Inhibition of HCV genotype 1a NS5B RNA dependent RNA polymerase assessed as reduction in [33P]-labeled nucleotide incorporation in to RNA template after 2 hrs by liquid scintillation counting method; set-up: species or system Hepatitis C virus subtype 1a; in short: as §1
[8] = Inhibition of human DNA polymerase gamma; in short: as §1
[9] = Inhibition of HCV genotype 2a NS5B RNA dependent RNA polymerase assessed as reduction in [33P]-labeled nucleotide incorporation in to RNA template after 2 hrs by liquid scintillation counting method; set-up: species or system Hepatitis C virus subtype 2a; in short: as §1
[10] = Inhibition of wild-type HCV genotype 1b NS5B RNA dependent RNA polymerase; set-up: species or system Hepatitis C virus subtype 1b
In short: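 Biochemical assay using wild-type genotype 1b HCV NS5B polymerase. IC50 was derived from percent inhibition versus concentration data.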

[11] = Inhibition of HCV genotype 4a NS5B RNA dependent RNA polymerase assessed as reduction in [33P]-labeled nucleotide incorporation in to RNA template after 2 hrs by liquid scintillation counting method; set-up: species or system Hepatitis C virus subtype 4a; in short: as §1
[12] = Inhibition of HCV genotype 6a NS5B RNA dependent RNA polymerase assessed as reduction in [33P]-labeled nucleotide incorporation in to RNA template after 2 hrs by liquid scintillation counting method; set-up: species or system Hepatitis C virus subtype 6a; in short: as §1
[13] = Inhibition of HCV genotype 3a NS5B RNA dependent RNA polymerase assessed as reduction in [33P]-labeled nucleotide incorporation in to RNA template after 2 hrs by liquid scintillation counting method; set-up: species or system Hepatitis C virus subtype 3a; in short: as §1
[14] = Half life in human hepatocytes; format: ADME, cell-based, Hepatocyte
DNA polymerase beta = DNA polymerase beta (Homo sapiens, UniProt P06746); test: Inhibition of human DNA polymerase beta; in short: as §1
[15] = Cytotoxicity against human HuH7 cells assessed as reduction in cell viability; format: cell-based, Huh-7
Hepatitis C virus [16] = test: Antiviral activity against HCV genotype 1b Con1 expressing NS3 protease infected in human Huh-7 cells assessed as reduction in viral RNA replication after 72 hrs by luciferase reporter gene assay; format: functional, cell-based, Hepacivirus hominis; settings: genotype 1b Con1, Huh-7, 72 h
Hepatitis C virus [17] = test: Antiviral activity against HCV genotype 1b Con1 infected in human Huh-7 cells over-expressing CES1; format: functional, cell-based, Hepacivirus hominis; settings: genotype 1b Con1, Huh-7
In short: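 Transient HCV replicon assay in cells transfected to overexpress CES1; EC50 from inhibition versus concentration data.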

Liver = test: Dose normalized AUC (0 to 24 hrs) in mouse liver assessed as 2'-C-MeUTP level at 10 mg/kg, po administered as single dose; format: ADME, organism-based; settings: in vivo
In short: (§2)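 Mice given a single oral 10 mg/kg dose. Triphosphate measured in liver and parent nucleoside in plasma. AUC expressed as dose-normalized AUC (AUC per mg/kg).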

[18] = Selectivity index, ratio of CC50 for human Huh-7 cells to EC50 for HCV genotype 1b Con1 expressing NS3 protease
In short: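 Selectivity index = CC50/EC50. EC50 from a luciferase-read Con1 subgenomic replicon assay in Huh-7 (GS4.1) cells.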

Plasma = test: Dose normalized AUC (0 to 24 hrs) in mouse plasma assessed as 2'-C-MeU level at 10 mg/kg, po administered as single dose; format: ADME, organism-based; settings: in vivo; in short: as §2
Cytochrome P450 3A5 = Cytochrome P450 3A5 (Homo sapiens, UniProt P20815); test: Drug metabolism assessed as CYP3A5 (unknown origin)-mediated (R)-2-((R)-(((2R,3R,4R,5R)-4-chloro-5-(2,4-dioxo-3,4-dihydropyrimidin-1(2H)-yl)-3-hydroxy-4-methyltetrahydrofuran-2-yl)methoxy)(phenoxy)phosphorylamino)propanoic acid metabolite formation; format: ADME
Chain of Cytochrome P450 3A5 (P20815 whole entry): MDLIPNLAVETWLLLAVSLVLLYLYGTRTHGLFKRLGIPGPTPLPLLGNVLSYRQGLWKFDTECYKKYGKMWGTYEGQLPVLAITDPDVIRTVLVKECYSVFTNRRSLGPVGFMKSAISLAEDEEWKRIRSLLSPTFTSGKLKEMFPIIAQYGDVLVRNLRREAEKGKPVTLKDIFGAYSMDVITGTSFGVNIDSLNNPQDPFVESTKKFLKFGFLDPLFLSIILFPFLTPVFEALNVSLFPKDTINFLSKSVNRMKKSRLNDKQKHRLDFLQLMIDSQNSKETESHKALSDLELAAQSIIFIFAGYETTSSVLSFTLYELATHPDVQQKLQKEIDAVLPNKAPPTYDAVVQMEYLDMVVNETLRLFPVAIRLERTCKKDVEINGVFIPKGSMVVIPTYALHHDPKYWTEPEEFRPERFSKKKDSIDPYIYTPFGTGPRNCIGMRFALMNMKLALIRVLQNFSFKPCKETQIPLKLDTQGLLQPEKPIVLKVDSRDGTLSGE

Cytochrome P450 3A4 = Cytochrome P450 3A4 (Homo sapiens, UniProt P08684); test: Drug metabolism assessed as CYP3A4 (unknown origin)-mediated (R)-2-((R)-(((2R,3R,4R,5R)-4-chloro-5-(2,4-dioxo-3,4-dihydropyrimidin-1(2H)-yl)-3-hydroxy-4-methyltetrahydrofuran-2-yl)methoxy)(phenoxy)phosphorylamino)propanoic acid metabolite formation; format: ADME
Chain of Cytochrome P450 3A4 (P08684 whole entry): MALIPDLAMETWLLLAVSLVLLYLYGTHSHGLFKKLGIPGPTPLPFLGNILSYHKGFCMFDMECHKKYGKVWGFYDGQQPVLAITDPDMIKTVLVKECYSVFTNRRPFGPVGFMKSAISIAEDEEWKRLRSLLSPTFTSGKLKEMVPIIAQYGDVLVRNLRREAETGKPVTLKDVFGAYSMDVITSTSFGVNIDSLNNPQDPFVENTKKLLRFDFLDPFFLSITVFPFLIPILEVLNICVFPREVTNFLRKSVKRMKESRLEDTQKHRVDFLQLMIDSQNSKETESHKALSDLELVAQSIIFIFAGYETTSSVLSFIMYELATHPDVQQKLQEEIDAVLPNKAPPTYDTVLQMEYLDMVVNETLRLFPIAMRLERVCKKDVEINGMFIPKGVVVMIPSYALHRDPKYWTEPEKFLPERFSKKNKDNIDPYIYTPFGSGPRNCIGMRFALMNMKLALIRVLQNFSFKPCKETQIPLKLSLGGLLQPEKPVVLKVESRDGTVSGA

Row | Compound | Ratio IC50 [1] | IC50 [5] | IC50 [10] | CC50 [15] | EC50 (Hepatitis C virus [16]) | EC50 (Hepatitis C virus [17]) | AUC/dose (Liver) | Ratio CC50/EC50 [18] | AUC/dose (Plasma) | further results
1 | C[C@@]1(Cl)[C@H](O)[C@@H](COP(=O)(O)OP(=O)(O)OP(=O)(O)O)O[C@H]1n1ccc(=O)[nH]c1=O [4A-TP] | 6.1 | 944 nM | 154 nM |  |  |  |  |  |  | IC50 [2]: > 500 µM; IC50 [3]: > 500 µM; IC50 [4]: > 500 µM; IC50 [6]: 230 nM; IC50 [7]: 140 nM; IC50 [8]: 95 µM; IC50 [9]: 250 nM; IC50 [11]: 150 nM; IC50 [12]: 100 nM; IC50 [13]: 160 nM; half-life [14]: > 1080 min; IC50 (DNA polymerase beta): > 500 µM
2 | C[C@@]1(O)[C@H](O)[C@@H](CO)O[C@H]1n1ccc(=O)[nH]c1=O |  |  |  | > 100 µM | 30 µM |  |  |  |  | 
3 | CC(C)OC(=O)[C@H](C)N[P@](=O)(OC[C@H]1O[C@@H](n2ccc(=O)[nH]c2=O)[C@](C)(F)[C@@H]1O)Oc1ccccc1 [SOFOSBUVIR] |  |  |  |  | 0.284 µM | 552 nM | 310 pmol·h/g | >352 | 330 pmol·h/mL | 
4 | C[C@@]1(F)[C@H](O)[C@@H](COP(=O)(O)OP(=O)(O)OP(=O)(O)O)O[C@H]1n1ccc(=O)[nH]c1=O [GS-461203] | 7.7 | 606 nM | 79 nM |  |  |  |  |  |  | 
5 | C[C@@]1(Cl)[C@H](O)[C@@H](CO)O[C@H]1n1ccc(=O)[nH]c1=O |  |  |  | > 100 µM | 57 µM |  |  |  |  | 
6 | CC(C)OC(=O)[C@@H](C)N[P@@](=O)(OC[C@H]1O[C@@H](n2ccc(=O)[nH]c2=O)[C@](C)(Cl)[C@@H]1O)Oc1ccccc1 [UPRIFOSBUVIR] |  |  |  |  | 56.8 µM | 323 nM | 6200 pmol·h/g | >2 | 1400 pmol·h/mL | Drug metabolism (Cytochrome P450 3A5): Metabolite_Detected; Drug metabolism (Cytochrome P450 3A4): Metabolite_Detected
